Consider 23 compounds from ChEMBL document CHEMBL1123206, “5-(Alkylsulfonyl)salicylanilides as potential dental antiplaque agents” (J Med Chem, 1986).

Converted amounts (≈) assume the structure as drawn. The source made the active and inactive calls. The rule behind the calls is not given here. A value given as a limit tells only on which side of the number the result lay.

Data set [1] relates to Actinomyces viscosus. The data set can be described thus: Minimum inhibitory concentration against Actinomyces viscosus. The format is functional. A digest of the protocol: (§1)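 Tube dilution in trypticase soy broth, threefold dilutions from 1000 to 0.1 μg/mL. Stocks were 1 mg/100 μL in EtOH or Me₂SO. The inoculum was 50 μL of 10⁸ cfu/mL log-phase A. viscosus M100-2000, incubated aerobically at 37 °C. MIC was read visually at 24 h.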

Data set [2] has as its system Actinomyces viscosus. The data set can be described thus: Compound was tested against Actinomyces viscosus. The class given is functional.
A short description of data set [3]: Dissociation constant of the compound. The class given is physicochemical. A digest of the protocol:
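Spectroscopic pKa in 0.01 M phosphate buffers without cosolvent, below 10⁻⁴ M. Only pH values giving >60% ionization were used. The analytical wavelength was the longest λmax at pH 12 (260–370 nm). The value is the average of triplicate determinations.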

A short description of data set [4]: Partition coefficient (logP). The settings on record: octanol/water. The format is physicochemical. Summed up:
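log P calculated, not measured: 3.27 for salicylanilide plus π of the 4'-substituent plus π of R' (phenolic hydrophobicity substituent constants).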

Data set [5] in a line: Partition coefficient (logD). The format is physicochemical. The conditions noted are these: octanol/water. A digest of the protocol: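 logD calculated at pH 7.2 as log D = log P + log[1/(1 + 10^(pH−pKa))], using the calculated log P and spectroscopic pKa.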
The test system of data set [6] is Actinomyces viscosus. The data set can be described thus: Compound was tested for it's inhibitory activity against Actinomyces viscosus M100-2000. The class given is functional, organism-based.
In data set [7] the test system is Streptococcus mutans. The data set can be described thus: The compound was tested for it's inhibitory activity against Streptococcus mutans. The class given is functional, organism-based.
The subject of data set [8] is Streptococcus mutans. The data set can be described thus: Maximum percentage inhibition against Streptococcus mutans at a concentration of 0.2% w/v. The format is functional. Summed up: (§2)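 Bovine enamel slabs (4 × 8 mm) were autoclaved in PBS pH 7.5, coated with human saliva (1 h, 37 °C), dipped in drug solution at the stated w/v for 2 min, then rinsed. They were incubated 24 h at 37 °C in 1% sucrose-supplemented medium inoculated with the plaque-forming organism. Tooth-adherent, glass-adherent and nonadherent fractions were read by OD540. Water-dipped slabs served as controls. Run in triplicate.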

The subject of data set [9] is Actinomyces viscosus. The data set can be described thus: Maximum percentage inhibition against Actinomyces viscosus M-100-2000 at a concentration of 0.2% w/v.
Data set [10] relates to Actinomyces viscosus. The data set can be described thus: Minimum inhibitory concentration against Actinomyces viscosus M100-2000; NE is Not Effective. The class given is functional, organism-based. A digest of the protocol:
as §1

Data set [11] relates to Actinomyces viscosus. The data set can be described thus: Maximum percentage inhibition against Actinomyces viscosus 6715-13WT at a concentration of 0.1% w/v. The class given is functional. The conditions noted are these: in the assay text read “M-100-2000” for “6715-13WT”. A digest of the protocol: as §2
Data set [12] concerns Streptococcus mutans. The data set can be described thus: Maximum percentage inhibition against Streptococcus mutans at a concentration of 0.1% w/v. The class given is functional. A digest of the protocol: as §2

The MIC is the lowest concentration that inhibits growth of the organism. For the compound `CCCCCCCCS(=O)(=O)c1ccc(O)c(C(=O)Nc2ccc([N+](=O)[O-])cc2)c1`, the minimal inhibitory concentration (MIC) in the data set with Actinomyces viscosus [1] came to 1 µg/mL (≈ 2.3 µM).
On the same count and under the same terms, under `CS(=O)(=O)c1ccc(O)c(C(=O)Nc2ccccc2)c1` stands not below 1000 µg/mL.
By pKa is commonly meant the pH at which an ionisable group is half protonated. Read a low pKa as a stronger acid or weaker base. For orientation: logP means a log measure of how a compound divides between an organic and an aqueous phase. Read a low logP as a more hydrophilic compound. The logD is lipophilicity at a set pH, counting ionised and neutral species. Regarding `CCCCS(=O)(=O)c1ccc(O)c(C(=O)Nc2ccc(Br)cc2)c1`, in the data set on Actinomyces viscosus [1], 20 µg/mL (≈ 48.5 µM) was the least that counted as inhibitory (MIC). For the same compound, the “Log 1/MIC” value with Actinomyces viscosus [2] came to 4.31. The compound also showed a pKa in data set [3] of 5.2. In [4], this compound had a logP of 4.12. For the same compound, the logD in [5] was found to be 2.48.
In the data set with Actinomyces viscosus [1], `CS(=O)(=O)c1ccc(O)c(C(=O)Nc2ccc(Br)cc2)c1` came in with an MIC not below 1000 µg/mL.
As for `CCCCCCCCCCCCS(=O)(=O)c1ccc(O)c(C(=O)Nc2ccc(C(F)(F)F)cc2)c1`, the MIC with Actinomyces viscosus [1] is 0.05 µg/mL (≈ 0.0973 µM). In the data set with Actinomyces viscosus [2], this compound showed a Log 1/MIC of 7.01. The compound further showed a pKa in data set [3] of 6.2. In addition, the logP in data set [4] amounted to 8.46. In addition, the pH-dependent lipophilicity (logD) in data set [5] came to 7.42.
For `CCCCCCCCCCCCCCS(=O)(=O)c1ccc(O)c(C(=O)Nc2ccc([N+](=O)[O-])cc2)c1`, in the data set with Actinomyces viscosus [1], it took 0.5 µg/mL (≈ 0.964 µM) to inhibit growth (MIC).
Regarding `CCCCCCCCCCCCS(=O)(=O)c1ccc(O)c(C(=O)Nc2ccc(C#N)cc2)c1`, the MIC against Actinomyces viscosus [1] came to 1 µg/mL (≈ 2.12 µM).
As a reminder, the IC50 is the concentration that inhibits the measured activity by half. Low readings indicate greater potency in that assay, high ones weaker potency in that assay. Broadly, the inhibition is the share of the control response that was lost under treatment. Turning to `O=C(Nc1ccc(Br)cc1)c1cc(Br)cc(Br)c1O` [TRIBROMSALAN], the half-maximal inhibitory concentration (IC50) with Actinomyces viscosus [6] amounted to 880 µM; in the data set with Streptococcus mutans [7], 1200 µM. The MIC with Actinomyces viscosus [1] worked out at 0.5 µg/mL (≈ 1.11 µM). In addition, the figures for the inhibition at 0.2 % strength in the data set on Streptococcus mutans [8] and in the data set with Actinomyces viscosus [9] were 46% and 53%, respectively.
With `CCCCCCS(=O)(=O)c1ccc(O)c(C(=O)Nc2ccc(Br)cc2)c1`, the lowest concentration to inhibit growth in the data set on Actinomyces viscosus [1] (MIC) was 5 µg/mL (≈ 11.4 µM). Also, in the data set with Actinomyces viscosus [2], the “Log 1/MIC” value is on record as 4.94. This compound yielded a pKa in data set [3] of 5.2. The same compound registered a logP in data set [4] of 5.2. The compound also gave a log distribution coefficient (logD) in data set [5] of 3.2.
Regarding `CCCCCCCCCCCCCCS(=O)(=O)c1ccc(O)c(C(=O)Nc2cccc(C(F)(F)F)c2)c1`, the MIC result in the data set on Actinomyces viscosus [10] is “inactive”.
The same measure, in the same setting: for `CCCCCCCCCCCCCCS(=O)(=O)c1ccc(O)c(C(=O)Nc2ccc(C(F)(F)F)cc2)c1` the value was “inactive”.
Take `CCCCCCCCS(=O)(=O)c1ccc(O)c(C(=O)Nc2ccc(C(F)(F)F)cc2)c1`: the MIC with Actinomyces viscosus [1] was 0.5 µg/mL (≈ 1.09 µM). Also, the “Log 1/MIC” value with Actinomyces viscosus [2] came to 5.96. Further, the pKa in [3] was 6.2. Besides, the lipophilicity (logP) in data set [4] worked out at 6.3. The compound further had a logD in data set [5] of 5.26.
In the case of `CCCCCCCCCCS(=O)(=O)c1ccc(O)c(C(=O)Nc2ccc(C(F)(F)F)cc2)c1`, the concentration for half-maximal inhibition (IC50) was 90 µM in the data set with Actinomyces viscosus [6] and 1900 µM in the data set with Streptococcus mutans [7]. This compound yielded a minimum inhibitory concentration (MIC) against Actinomyces viscosus [1] of 0.1 µg/mL (≈ 0.206 µM). For the same compound, in the data set on Actinomyces viscosus [2], the “Log 1/MIC” value was determined as 6.69. In data set [3], this compound gave a pKa of 6.2. Further, the lipophilicity (logP) in [4] is 7.38. The compound further came in with a logD in data set [5] of 6.34. The inhibition at 0.2 % strength in the data set on Streptococcus mutans [8] is 76%; in the data set on Actinomyces viscosus [9], 95%.
Compound `CCCCCCCCCCCCS(=O)(=O)c1ccc(O)c(C(=O)Nc2cccc(C(F)(F)F)c2)c1` yielded an MIC in the data set with Actinomyces viscosus [1] of 0.1 µg/mL (≈ 0.195 µM).
In the case of `CCCCCCCCCCS(=O)(=O)c1ccc(O)c(C(=O)Nc2ccc([N+](=O)[O-])cc2)c1`, the IC50 in the data set on Actinomyces viscosus [6] was found to be 230 µM; in the data set with Streptococcus mutans [7], 190 µM. For the same compound, in the data set on Actinomyces viscosus [1], the minimal inhibitory concentration (MIC) came to 0.5 µg/mL (≈ 1.08 µM). The inhibition at 0.2 % strength in the data set with Streptococcus mutans [8] was found to be 80%; with Actinomyces viscosus [9] it was 93%.
Compound `CCCCCCCCCCCCS(=O)(=O)c1ccc(O)c(C(=O)Nc2ccc(Br)cc2)c1` showed a minimum inhibitory concentration (MIC) against Actinomyces viscosus [1] of 0.5 µg/mL (≈ 0.953 µM). The “Log 1/MIC” value in the data set with Actinomyces viscosus [2] worked out at 6.02. In addition, the pKa in [3] was 5.2. For the same compound, in data set [4], the logP amounted to 8.44. For the same compound, the log distribution coefficient (logD) in data set [5] stood at 6.49.
Take `CCCCS(=O)(=O)c1ccc(O)c(C(=O)Nc2ccc(C(F)(F)F)cc2)c1`: it took 20 µg/mL (≈ 49.8 µM) to inhibit growth with Actinomyces viscosus [1] (MIC). Also, the “Log 1/MIC” value in the data set with Actinomyces viscosus [2] is on record as 4.31. This compound also gave a pKa in data set [3] of 6.2. For the same compound, in data set [4], the logP worked out at 4.14. This compound yielded a logD in data set [5] of 3.1.
`CCCCCCCCCCCCS(=O)(=O)c1ccc(O)c(C(=O)Nc2ccc(OC)cc2)c1` showed an MIC in the data set on Actinomyces viscosus [1] of 1000 µg/mL (≈ 2100 µM).
Take `CCCCCCCCCCS(=O)(=O)c1ccc(O)c(C(=O)Nc2cccc(C(F)(F)F)c2)c1`: the values for the half-maximal inhibitory concentration (IC50) with Actinomyces viscosus [6] and in the data set with Streptococcus mutans [7] were 680 µM and 2300 µM, respectively. The inhibition at 0.1 % strength in the data set with Actinomyces viscosus [11] was 83%; with Streptococcus mutans [12], 47%. In addition, inhibition of growth in the data set with Actinomyces viscosus [1] (MIC) required 0.5 µg/mL (≈ 1.03 µM).
As for `CCCCCCS(=O)(=O)c1ccc(O)c(C(=O)Nc2ccc(C(F)(F)F)cc2)c1`, in the data set on Actinomyces viscosus [1], the minimal inhibitory concentration (MIC) is 5 µg/mL (≈ 11.6 µM). Also, the “Log 1/MIC” value in the data set with Actinomyces viscosus [2] is listed as 4.94. The pKa in data set [3] is 6.2. Also, in data set [4], the logP came out at 5.22. Besides, in data set [5], the pH-dependent lipophilicity (logD) was determined as 4.18.
The matching figures for `CCCCCCCCCCS(=O)(=O)c1ccc(O)c(C(=O)Nc2ccc(Br)cc2)c1`: 0.5 µg/mL (≈ 1.01 µM), 6, 5.2, 7.36 and 5.36.
In turn, `CS(=O)(=O)c1ccc(O)c(C(=O)Nc2ccc(C(F)(F)F)cc2)c1` displayed a minimum inhibitory concentration (MIC) in the data set with Actinomyces viscosus [1] of 1000 µg/mL (≈ 2780 µM). Further, the “Log 1/MIC” value with Actinomyces viscosus [2] is listed as 2.56. The compound also showed a pKa in data set [3] of 6.2. Also, the lipophilicity (logP) in data set [4] is 2.52. The compound further displayed a log distribution coefficient (logD) in data set [5] of 1.48.
Compound `CCCCCCCCCCCCS(=O)(=O)c1ccc(O)c(C(=O)Nc2ccc([N+](=O)[O-])cc2)c1` registered a minimum inhibitory concentration (MIC) against Actinomyces viscosus [1] of 0.5 µg/mL (≈ 1.02 µM).
